Our source for the IC50 and inhibition values is ChEMBL document CHEMBL1157645, “Synthesis of 2-(thienyl-2-yl or -3-yl)-4-furyl-6-aryl pyridine derivatives and evaluation of their topoisomerase I and II inhibitory activity, cytotoxicity, and structure-activity relationship” (Bioorg Med Chem, 2010).

The subject of one assay is HCT-15. Description: Cytotoxicity against human HCT15 cells in presence of 10% fetal bovine serum. The format is functional, cell-based. Summed up:
(§1)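 Cells cultured per supplier's instructions and seeded at 2–4 × 10⁴ cells per well. On day 2 the medium was replaced with medium containing graded compound concentrations. On day 4 cell counting kit-8 was added for a further 4 h, and absorbance was read at 450 nm. Values are 50% inhibitory concentrations, given as mean from three experiments run in triplicate.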

A further assay has as its system DU-145. Description: Cytotoxicity against human DU145 cells in presence of 10% fetal bovine serum. The format is functional, cell-based. The method in brief: as §1
For the next assay, the system named is HeLa. In words: Cytotoxicity against human HeLa cells in presence of 10% fetal bovine serum. The format is functional, cell-based. The method in brief: as §1
The target in assay [1] is DNA topoisomerase 2-alpha (Homo sapiens) (UniProt P11388). Description: Inhibition of human recombinant DNA topoisomerase 2 assessed as inhibition of relaxation of supercoiled pBR322 DNA at 20 uM by agarose gel electrophoresis. Summed up:
(§2)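 pBR322 DNA was incubated with two units of human topo IIα, with or without compound (DMSO stocks at 20 mM), in 10 mM Tris–HCl pH 7.9 with 50 mM NaCl, 5 mM MgCl₂, 1 mM EDTA, 1 mM ATP and BSA, for 30 min at 30 °C. The reaction was stopped with EDTA and run on 1% agarose in TAE at 25 V for 4 h. Gels were stained with ethidium bromide, and supercoiled DNA was quantified under UV.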

Assay [2] has the same target. Description: Inhibition of human recombinant DNA topoisomerase 2 assessed as inhibition of relaxation of supercoiled pBR322 DNA at 100 uM by agarose gel electrophoresis. The method in brief: as §2
Assay [3] addresses T1, DNA topoisomerase 1 (Homo sapiens) (UniProt P11387).
T1 sequence (whole entry): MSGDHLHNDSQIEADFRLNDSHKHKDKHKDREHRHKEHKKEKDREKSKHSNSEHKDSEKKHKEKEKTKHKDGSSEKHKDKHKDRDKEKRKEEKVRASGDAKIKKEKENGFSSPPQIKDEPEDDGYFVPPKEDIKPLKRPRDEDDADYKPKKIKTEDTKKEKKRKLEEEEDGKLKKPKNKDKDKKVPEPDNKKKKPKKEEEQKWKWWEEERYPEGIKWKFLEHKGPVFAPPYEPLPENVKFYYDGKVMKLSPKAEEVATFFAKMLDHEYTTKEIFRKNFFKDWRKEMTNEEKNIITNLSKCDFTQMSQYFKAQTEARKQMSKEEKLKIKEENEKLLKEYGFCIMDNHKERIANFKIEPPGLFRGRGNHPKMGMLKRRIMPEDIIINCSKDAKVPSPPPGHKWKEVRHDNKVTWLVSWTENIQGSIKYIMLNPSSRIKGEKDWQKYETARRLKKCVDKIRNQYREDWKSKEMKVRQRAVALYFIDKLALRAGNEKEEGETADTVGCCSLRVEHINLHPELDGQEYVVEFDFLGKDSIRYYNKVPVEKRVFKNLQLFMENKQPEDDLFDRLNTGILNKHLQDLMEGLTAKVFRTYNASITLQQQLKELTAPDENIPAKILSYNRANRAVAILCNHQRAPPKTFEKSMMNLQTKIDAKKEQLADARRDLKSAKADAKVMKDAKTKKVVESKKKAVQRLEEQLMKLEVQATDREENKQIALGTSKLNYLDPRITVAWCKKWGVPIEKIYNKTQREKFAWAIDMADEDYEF
In words: Inhibition of human recombinant topoisomerase 1 assessed as inhibition of relaxation of supercoiled pBR322 DNA at 100 uM by agarose gel electrophoresis. Summed up:
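100 ng pBR322 DNA was incubated with 0.4 units of recombinant human topo I, with or without compound (DMSO stocks at 20 mM), for 30 min at 37 °C in 10 mM Tris–HCl pH 7.9, 150 mM NaCl, 0.1% BSA, 1 mM spermidine and 5% glycerol. The reaction was stopped with sarkosyl/bromophenol blue/glycerol and run on 1% agarose in TAE at 15 V for 7 h. Relaxation was read from ethidium bromide staining.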

The next assay deals with MCF7. Description: Cytotoxicity against human MCF7 cells in presence of 10% fetal bovine serum. It counts as functional. The method in brief: as §1
In another assay the test system is K562. Description: Cytotoxicity against human K562 cells in presence of 10% fetal bovine serum. It counts as functional, cell-based. Summed up: as §1

Chain of DNA topoisomerase 2-alpha (Homo sapiens) (P11388 whole entry): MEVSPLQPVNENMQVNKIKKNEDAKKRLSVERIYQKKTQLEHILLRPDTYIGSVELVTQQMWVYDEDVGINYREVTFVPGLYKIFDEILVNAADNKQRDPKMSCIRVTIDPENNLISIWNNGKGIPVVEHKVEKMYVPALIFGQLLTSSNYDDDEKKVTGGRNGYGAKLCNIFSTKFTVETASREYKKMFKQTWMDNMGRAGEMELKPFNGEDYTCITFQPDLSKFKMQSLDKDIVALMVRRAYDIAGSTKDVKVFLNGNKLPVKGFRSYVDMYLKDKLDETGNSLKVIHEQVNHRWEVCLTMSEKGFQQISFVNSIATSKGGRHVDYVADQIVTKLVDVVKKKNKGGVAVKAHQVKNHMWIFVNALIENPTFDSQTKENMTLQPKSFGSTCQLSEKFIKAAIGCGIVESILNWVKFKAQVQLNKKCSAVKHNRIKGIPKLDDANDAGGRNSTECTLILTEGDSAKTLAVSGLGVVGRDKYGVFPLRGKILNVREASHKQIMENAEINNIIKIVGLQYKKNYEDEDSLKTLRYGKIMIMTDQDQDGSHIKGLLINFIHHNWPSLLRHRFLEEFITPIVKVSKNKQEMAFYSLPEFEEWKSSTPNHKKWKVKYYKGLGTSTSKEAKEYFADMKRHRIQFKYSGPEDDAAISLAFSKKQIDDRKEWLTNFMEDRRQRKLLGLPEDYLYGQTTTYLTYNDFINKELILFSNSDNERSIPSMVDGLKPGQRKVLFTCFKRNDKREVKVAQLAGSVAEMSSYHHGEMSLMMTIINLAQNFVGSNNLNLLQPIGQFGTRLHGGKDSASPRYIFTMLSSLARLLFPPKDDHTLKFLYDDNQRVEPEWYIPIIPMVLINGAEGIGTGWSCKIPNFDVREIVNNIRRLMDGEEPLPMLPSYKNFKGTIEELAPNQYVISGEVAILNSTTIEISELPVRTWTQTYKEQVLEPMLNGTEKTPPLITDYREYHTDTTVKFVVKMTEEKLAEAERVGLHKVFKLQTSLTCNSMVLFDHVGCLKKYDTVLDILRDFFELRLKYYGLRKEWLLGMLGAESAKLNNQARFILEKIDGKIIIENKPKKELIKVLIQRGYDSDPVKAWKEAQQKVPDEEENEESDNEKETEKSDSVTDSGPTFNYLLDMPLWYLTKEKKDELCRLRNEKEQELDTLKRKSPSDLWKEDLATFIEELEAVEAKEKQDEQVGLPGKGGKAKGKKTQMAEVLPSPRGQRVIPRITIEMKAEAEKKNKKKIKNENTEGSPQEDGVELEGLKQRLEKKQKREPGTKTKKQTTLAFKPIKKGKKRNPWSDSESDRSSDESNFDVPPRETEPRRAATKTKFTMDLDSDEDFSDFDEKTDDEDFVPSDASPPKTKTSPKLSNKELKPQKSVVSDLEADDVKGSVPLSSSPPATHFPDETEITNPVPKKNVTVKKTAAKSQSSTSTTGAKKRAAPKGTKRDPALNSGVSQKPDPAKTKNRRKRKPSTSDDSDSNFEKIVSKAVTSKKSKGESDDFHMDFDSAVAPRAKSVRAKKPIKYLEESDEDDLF

What is called IC50 is the concentration that gives 50% inhibition. In general, inhibition refers to how much of the control response was suppressed. For the molecule `Clc1ccc(-c2cc(-c3ccsc3)nc(-c3ccccc3Cl)c2)o1`, the IC50 came out at 4.57 µM with HCT-15; 19.3 µM with DU-145; 8.07 µM in the assay on HeLa; 1.71 µM in the assay with MCF7; 17.2 µM with K562. The inhibition in assay [1] was 59.5%; in assay [2] it was 64.1%; in assay [3] it was 0%.
Consider `Clc1ccc(-c2cc(-c3cccnc3)nc(-c3cccs3)c2)o1`, for which the IC50 with HCT-15 is 1.24 µM; in the assay with DU-145, 13 µM; in the assay on HeLa, 14.6 µM; in the assay with MCF7, 2.87 µM; with K562, 22.3 µM. Besides, the values for the inhibition in assay [1], in assay [2] and in assay [3] were 30.9%, 51.5% and 25.8%, respectively.
With `COc1cccc2c1C(=O)c1c(O)c3c(c(O)c1C2=O)C[C@@](O)(C(=O)CO)C[C@@H]3O[C@H]1C[C@H](N)[C@H](O)[C@H](C)O1.Cl` [DOXORUBICIN HYDROCHLORIDE], the IC50 with HCT-15 came out at 2.32 µM; with DU-145, 1.98 µM; in the assay with MCF7 it was 1.25 µM; with K562, 2.45 µM.
`COc1cc([C@@H]2c3cc4c(cc3[C@@H](O[C@@H]3O[C@@H]5CO[C@@H](C)O[C@H]5[C@H](O)[C@H]3O)[C@H]3COC(=O)[C@H]23)OCO4)cc(OC)c1O` [ETOPOSIDE]: the IC50 turned out to be 1.29 µM in the assay with HCT-15; 2.45 µM in the assay on DU-145; 1.57 µM in the assay with HeLa; 1.66 µM in the assay on MCF7; 2.84 µM with K562.
For the molecule `Clc1ccc(-c2cc(-c3ccsc3)nc(-c3ccccn3)c2)o1`, the IC50 in the assay with HCT-15 is above 50 µM; in the assay with DU-145, 10.9 µM; in the assay with HeLa it was 22.5 µM; with MCF7 it was 21 µM; with K562, 21.9 µM. In addition, the inhibition was 60.9% in assay [1], 63.1% in assay [2] and 0% in assay [3].
For the molecule `Clc1ccc(-c2cc(-c3cccnc3)nc(-c3ccsc3)c2)o1`, the IC50 is above 50 µM in the assay with HCT-15; 21.6 µM with DU-145; above 50 µM in the assay with HeLa; above 50 µM in the assay on MCF7; 21.7 µM in the assay on K562. Moreover, the figures for the inhibition in assay [1], in assay [2] and in assay [3] were 60.8%, 86.5% and 0%, respectively.
Turning to `Cc1ccc(-c2cc(-c3ccoc3)cc(-c3ccsc3)n2)cc1`, the IC50 in the assay with HCT-15 turned out to be 44.8 µM; in the assay with DU-145, 13 µM; in the assay on HeLa it was 1.47 µM; in the assay with MCF7, 9.32 µM; in the assay with K562, 47.8 µM. Further, the results for the inhibition in assay [2] and in assay [3] were 14.2% and 13.2%, respectively.
As to `Clc1ccc(-c2cc(-c3ccoc3)cc(-c3ccsc3)n2)cc1`, the IC50 with HCT-15 is above 100 µM; in the assay with DU-145, 37.6 µM; in the assay on HeLa it was 4.14 µM; with MCF7, 56.1 µM; in the assay on K562, 0.73 µM. In addition, the inhibition in assay [2] is 20.5%; in assay [3] it was 0%.
For the molecule `Clc1ccc(-c2cc(-c3ccco3)cc(-c3cccs3)n2)cc1`, the IC50 in the assay on HCT-15 is above 100 µM; with DU-145 it was above 100 µM; in the assay on HeLa it was 32.7 µM; in the assay with MCF7 it was 24.6 µM; with K562, above 100 µM. Besides, the values for the inhibition in assay [2] and in assay [3] were 31.4% and 2.7%, respectively.
Take `CC[C@@]1(O)C(=O)OCc2c1cc1n(c2=O)Cc2cc3ccccc3nc2-1` [CAMPTOTHECIN]: the IC50 amounted to 0.64 µM in the assay with HCT-15; 0.94 µM in the assay on DU-145; 0.63 µM in the assay with HeLa; 0.05 µM with MCF7; 0.08 µM in the assay on K562.
Turning to `Clc1ccc(-c2cc(-c3ccoc3)cc(-c3cccs3)n2)cc1`, the IC50 in the assay with HCT-15 turned out to be 50 µM; in the assay on DU-145 it was 21.1 µM; in the assay with HeLa it was 5.53 µM; in the assay on MCF7, 29.1 µM; with K562, 21.1 µM. Besides, the inhibition in assay [2] worked out at 30.2%; in assay [3], 0%.
